Measured values taken from publication PMC2813889 (Toxicon : official journal of the International Society on …, 2009).
Read-outs that look alike come from different tables or passages of the source.

Assays:
[1] = target: protein phosphatase 2A (PP2A) (Homo sapiens, UniProt P67775); assay: Protein phosphatase 2A inhibition assay; format: biochemical
How it was run: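 Colorimetric PP2A inhibition after a published method. Samples incubated 1 h at room temperature and read at 405 nm. A standard curve of the parent toxin was prepared identically to the samples. Isolated metabolite concentrations were set by LC-MS against a single-point calibration (10 μL of 6.2 μM parent toxin, 50 ng). IC50 taken from activity versus log concentration curves.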

various liver cell lines = details: depending on cell line; ref Souid-Mensi, et al., 2008; cited from earlier work
[2] = Incubation of OA with pooled human liver microsomes; format: in vitro ADME; details: 5 mg mL^-1 protein, 5 μM OA, 37 °C, 30 min
CYP3A4 = CYP3A4 (Homo sapiens, UniProt P08684); assay: Incubation of OA with recombinant CYP3A4 and CYP3A4 enzyme kinetics; format: in vitro ADME
Sequence of CYP3A4 (P08684 whole entry): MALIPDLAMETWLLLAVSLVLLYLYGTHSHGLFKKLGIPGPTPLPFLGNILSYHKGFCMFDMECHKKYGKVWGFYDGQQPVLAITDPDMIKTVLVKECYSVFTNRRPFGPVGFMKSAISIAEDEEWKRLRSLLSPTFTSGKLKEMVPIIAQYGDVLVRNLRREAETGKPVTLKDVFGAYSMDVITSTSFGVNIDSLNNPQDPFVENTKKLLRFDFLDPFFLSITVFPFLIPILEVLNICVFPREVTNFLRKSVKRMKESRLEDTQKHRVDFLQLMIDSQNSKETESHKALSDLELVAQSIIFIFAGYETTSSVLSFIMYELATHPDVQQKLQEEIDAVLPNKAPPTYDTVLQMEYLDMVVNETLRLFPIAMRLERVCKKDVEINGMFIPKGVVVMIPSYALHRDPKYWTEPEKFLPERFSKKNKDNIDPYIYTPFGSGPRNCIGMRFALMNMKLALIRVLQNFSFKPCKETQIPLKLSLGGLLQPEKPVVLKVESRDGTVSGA

CYP3A5 = CYP3A5 (Homo sapiens, UniProt P20815); assay: Incubation of OA with recombinant CYP3A5; format: in vitro ADME; details: CYP 3A5 reaction, after 6 hrs of incubation
Sequence of CYP3A5 (P20815 whole entry): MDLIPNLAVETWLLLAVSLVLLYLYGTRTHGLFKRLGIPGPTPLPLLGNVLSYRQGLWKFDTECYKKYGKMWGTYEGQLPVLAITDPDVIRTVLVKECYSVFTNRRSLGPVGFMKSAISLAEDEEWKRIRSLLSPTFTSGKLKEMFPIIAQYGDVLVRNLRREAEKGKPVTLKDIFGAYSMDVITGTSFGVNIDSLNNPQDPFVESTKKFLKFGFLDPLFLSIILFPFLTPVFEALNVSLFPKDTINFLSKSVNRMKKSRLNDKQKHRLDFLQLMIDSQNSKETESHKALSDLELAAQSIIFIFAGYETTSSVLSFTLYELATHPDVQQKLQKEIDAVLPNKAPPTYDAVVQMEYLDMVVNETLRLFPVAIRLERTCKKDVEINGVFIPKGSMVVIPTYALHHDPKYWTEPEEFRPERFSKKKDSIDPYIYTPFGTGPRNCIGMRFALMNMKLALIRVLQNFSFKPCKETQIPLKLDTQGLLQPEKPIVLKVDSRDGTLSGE

[3] = test system: CYP1A1, 1A2, 2C8, 2C9, 2C19, 2D6, 2E1; assay: Incubation of OA with the seven other recombinant P450s; format: in vitro ADME, human; details: same incubation conditions, limit of detection 0.1 ng OA

Sequence of protein phosphatase 2A (PP2A) (P67775 whole entry): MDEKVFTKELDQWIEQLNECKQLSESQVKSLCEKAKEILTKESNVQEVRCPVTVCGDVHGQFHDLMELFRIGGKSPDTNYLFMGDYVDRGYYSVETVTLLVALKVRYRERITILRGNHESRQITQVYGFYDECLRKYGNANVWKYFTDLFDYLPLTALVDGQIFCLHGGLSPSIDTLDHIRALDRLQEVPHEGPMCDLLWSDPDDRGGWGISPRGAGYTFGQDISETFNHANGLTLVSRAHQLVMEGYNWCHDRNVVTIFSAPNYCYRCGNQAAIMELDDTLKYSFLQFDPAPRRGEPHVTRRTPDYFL

| Compound | IC50 ([1]; read-out: IC50, inhibition of PP2A, 1 h at room temperature, read at 405 nm) [nM] | LD50 for OA with various liver cell lines (various liver cell lines) [nM] | metabolite formation in pooled human liver microsomes [2] | overall yield of all four metabolites (CYP3A4; CYP3A4 reaction, after 6 hrs of incubation) [%] | Vmax for the oxidation of OA by CYP3A4 (CYP3A4; double-reciprocal plots, OA 10 μM to 100 μM, 300 pmol 3A4) | Km (CYP3A4; human, recombinant CYP3A4) [µM] | IC50 [1] [nM] | overall yield of all four metabolites (CYP3A5) [%] | metabolism of OA by the seven other P450s [3] |
| --- | --- | --- | --- | --- | --- | --- | --- | --- | --- |
| 11S-hydroxy okadaic acid [metabolite 2] | 1.34 | – | – | – | – | – | – | – | – |
| C=C1[C@@H](O)[C@@H]2O[C@]3(CC[C@H](/C=C/[C@@H](C)[C@@H]4CC(C)=C[C@@]5(O[C@H](C[C@@](C)(O)C(=O)O)CC[C@H]5O)O4)O3)CC[C@H]2O[C@@H]1[C@@H](O)C[C@H](C)[C@H]1O[C@@]2(CCCCO2)CC[C@H]1C [OA, Okadaic acid] | – | 10 to 100 | four metabolites, identical to those formed in CYP3A4 incubations, were produced | 31.3 | 7.23 nmol of metabolites nmol^-1 min^-1 | 73.4 | 0.61 | 6.1 | none of the seven other P450s metabolized OA |
